# Assay outcomes: PubChem, several laboratories
# GRK2 aptamer HTS: blocks RNA aptamer binding to human GRK2. P25098. AID 488847. bead flow cytometry, FAM-aptamer displacement from GRK2. inhibition of aptamer binding, % at 10 µM. 330,000 compounds, 0.59% hits;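 active means inhibition of aptamer binding above 40%, roughly 3 SD of noise, on plates passing a quality check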;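 further: median bead fluorescence of bound FAM aptamer so fluorescent compounds give negative values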
# procasp7 counter: counter-screen: procaspase-7 (human) activation | P55210 | recombinant procaspase-7, Ac-DEVD-pNA absorbance 405 nm; D23A/D198A/D206A triple mutant, cannot self-cleave; scale: DMSO 0, 5 µM enzyme 100 | activation, % at 8.5 µM | 330,000 compounds, 0.093% hits;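 active means percent activation above the screen-wide mean plus 3 SD, cut at about 25% in these data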
# Target sequence (P55210 whole entry D23A/D198A/D206A): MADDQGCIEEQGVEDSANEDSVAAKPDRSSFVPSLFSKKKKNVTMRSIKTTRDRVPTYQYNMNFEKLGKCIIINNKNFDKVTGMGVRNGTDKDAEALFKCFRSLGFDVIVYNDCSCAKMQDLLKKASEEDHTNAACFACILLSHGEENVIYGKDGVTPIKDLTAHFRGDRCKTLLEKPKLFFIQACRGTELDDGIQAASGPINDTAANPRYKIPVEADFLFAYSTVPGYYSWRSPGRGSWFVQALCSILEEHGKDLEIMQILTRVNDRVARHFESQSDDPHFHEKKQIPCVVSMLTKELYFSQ
#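 Detection: p-Nitroaniline absorbance at 405 nm, read at 0 and 120 min; system: Uncleavable procaspase-7 mutant enzyme; evaluation: % activation from two-timepoint absorbance difference, scaled to controls; times: 1 h enzyme–compound preincubation and 2 h substrate reaction, both 25 °C; buffer or medium: Zinc-free HEPES pH 7.4 with 300 mM NaCl, 0.01% Triton X-100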
# CaV13 FRET inh: Primary screen for inhibitors of IQ motif and Ca2+-dependent inactivation inhibitor domain binding in CACNA1D, Förster resonance energy transfer in living cells, …. HEK cells, CFP/YFP FRET ICDI-IQ, plate reader, 10 min; percent FRET-ratio fall versus neutral wells. inhibition, % at 12.3 µM. 340,000 compounds, 0.098% hits. AID 743397;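 active means mean replicate inhibition of at least 30% and at least 1% of replicates passing that level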;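 further: 0% = median of the neutral control wells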
# proCasp3 act: activates human procaspase-3; 330,000 compounds, 0.11% hits; recombinant procaspase-3 D3A, Ac-DEVD-pNA absorbance 405 nm; P42574; activation, % at 8.5 µM;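 active means activation above the mean of all tested compounds plus 3 SD, cut at about 21% in these data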;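 further: 0% = DMSO alone and 100% = DMSO wells spiked with extra 5 µM PC-3 D3A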
# Target sequence (P42574 whole entry D9A/D28A/D175A): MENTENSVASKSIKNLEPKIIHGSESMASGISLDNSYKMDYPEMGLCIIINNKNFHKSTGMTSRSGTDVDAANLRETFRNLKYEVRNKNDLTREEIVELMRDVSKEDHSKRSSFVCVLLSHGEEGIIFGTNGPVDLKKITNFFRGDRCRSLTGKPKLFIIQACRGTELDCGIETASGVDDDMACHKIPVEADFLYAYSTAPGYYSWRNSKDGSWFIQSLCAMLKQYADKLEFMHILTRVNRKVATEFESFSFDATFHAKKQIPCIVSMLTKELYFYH
#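 Technique: 405 nm absorbance of p-nitroaniline, reads at 0 and 120 min; Test system: Procaspase-3 D3A mutant; Incubation: 1 h enzyme-compound preincubation, then 2 h substrate reaction, 25 °C; Repeats: singlicate, each compound tested once; Benchmarks: low control DMSO wells, high control DMSO plus 5 µM PC-3 D3A.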
# aDG glyco act: alpha-DG glycosylation activation | Pro5-aDG cells, alpha-DG glycosylation AlphaScreen (IIH6); 0% Pro5, 100% B10-LARGE cell signal | activation, % at 10 µM | 360,000 compounds, 0.22% hits | AID 624168;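 active means activation of at least 8% versus controls, or a plate z-score of at least 8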;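 further: Pro5 are CHO cells carrying HIG-tagged alpha-DG that lacks glycosylation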
# T cell modulator: T cell immune modulators affecting CD8 T cell-vesicle binding. 2C CD8+ T cell-vesicle binding, flow cytometry; stronger effect = lower value. response (vesicle binding), % at 7 µM. 330,000 compounds, 0.068% hits. AID 2052;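 active means response, share of CD8 T cells binding vesicles, and their 90th percentile fluorescence all below set limits, cut at about 80% in these data, passing the limit was not always enough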;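 further: values below 100% mean blocked vesicle binding to the CD8+ T cells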
#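 Test system: purified 2C TCR transgenic mouse naive CD8+ T cells. Probe or stimulus: QL9-peptide-loaded Drosophila micro-vesicles bearing Ld, ICAM-1 and B7-1. Incubation: binding step 1.5 h, 37 °C, antibody labelling 20 min, ice. Measured by: flow cytometry of vesicle-bound cells.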
# GRK2 CP1: human GRK2 inhibition confirmation, cherry pick 1; shares compounds with GRK2 aptamer HTS; 2,000 compounds, 4% hits; bead-bound GRK2, FAM-aptamer displacement, flow cytometry; AID 504451; aptamer displacement, % at 10 µM;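 active means aptamer displacement above 40%, near three times the noise of non-fluorescent compounds, on plates passing quality checks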;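 further: negative values mostly reflect intrinsic compound fluorescence rather than true enhancement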
# FAM quench CP1: quenches fluorescent RNA aptamer, GRK2 hit artifact; shares compounds with GRK2 aptamer HTS; Carboxyfluorescein RNA aptamer on beads, flow cytometry quenching; stronger effect = lower value; fluorescence response (% of DMSO), % at 10 µM; 2,000 tested, under 10 active;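 active means compounds that quench the bead-bound fluorescent RNA probe, cutting fluorescence to under half of the solvent control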;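 further: counterscreen run without GRK2 so only probe quenching by compound is measured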
# GRK2 CP2: human GRK2 inhibition confirmation, cherry pick 2. shares compounds with GRK2 aptamer HTS. bead-bound GRK2, FAM-aptamer displacement, flow cytometry. inhibition of aptamer binding, % at 10 µM. 360 tested, under 10 active. AID 504782;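 active means inhibition of aptamer binding above 40%, about triple the noise seen with nonglowing compounds, on plates passing quality control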;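 further: negative values mostly come from compounds that fluoresce themselves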
# FAM quench SP: quenches fluorescent RNA aptamer, GRK2 hit artifact | fluorescence response vs DMSO, % at 10 µM | shares compounds with GRK2 aptamer HTS | 360 tested, under 10 active | carboxyfluorescein RNA aptamer beads, flow cytometry quenching; stronger effect = lower value;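 active means response vs DMSO under 50%, meaning signal dropped by over half, treated as fluorescence quencher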;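 further: labelled aptamer on streptavidin beads without GRK2 as a quench counter-screen; 100% = bead fluorescence of DMSO wells and lower means quenching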
# * = called active by the depositor; i = inactive; nt = not tested or not shown. The list is not random: actives were taken first. Their share in the collection is about 1.1%.
SMILES,GRK2 aptamer HTS,procasp7 counter,CaV13 FRET inh,proCasp3 act,aDG glyco act,T cell modulator,GRK2 CP1,FAM quench CP1,others
Cc1ccc(CNC(=O)c2ccc(N3CCc4ccccc43)c([N+](=O)[O-])c2)cc1,3,0,-5,2,0,149,0,98,
CSc1ccc(C2CC(=O)Nc3c2c(=O)n(C)c(=O)n3C)cc1 (stereo not drawn),85*,4,-2,-2,0,57,1,98,
CCCCCC(=O)Nc1cccc(C2=NOC3(C2)C[C@H](C(N)=O)N(C(=O)COc2ccc(Cl)cc2)C3)c1 (stereo partly drawn),1,4,-11,-2,0,530,nt,nt,GRK2 CP2=11;FAM quench SP=98
CC(C(=O)OCC(=O)c1c(N)n(C)c(=O)n(C)c1=O)N1C(=O)c2ccccc2C1=O (stereo not drawn),1,-4,-5,-11,0,164,nt,nt,
CCCOc1ccc(OC(=O)Cc2ccc(OC)c(S(=O)(=O)N3CCOCC3)c2)cc1,100*,-3,-15,10,0,304,-7,100,
CC(C)C[C@H](NC(=O)C1CCCC1)C(=O)N1CCC[C@H]1C(=O)NCc1ccccc1,nt,nt,-10,nt,nt,nt,nt,nt,
CC1Sc2ccc(S(=O)(=O)CCC(=O)Nc3ccc(C(C)C)cc3)cc2NC1=O (stereo not drawn),0,-2,-3,2,0,107,nt,nt,
Cc1ccc(Cn2c(Cc3ccccc3)nc3ccccc32)cc1,96*,-11,-6,-5,0,552,1,95,
CCNc1nc(SCC(=O)Nc2ccc(Cl)c(Cl)c2)nc(N(C)C)n1,45*,7,-4,6,1,244,0,105,
COc1cc(NC(=O)c2cccc([N+](=O)[O-])c2)ccc1NC(=O)c1ccco1,0,-12,-4,4,0,426,nt,nt,
O=C(OCC(=O)N1CCN(S(=O)(=O)c2ccccc2)CC1)C1CCC1,59*,7,-5,6,0,455,nt,nt,GRK2 CP2=13;FAM quench SP=101
CCOc1ccc(/C=C2\SC(=S)N(CC(=O)Nc3ccccn3)C2=O)cc1,0,9,-4,-7,0,209,nt,nt,
COCOc1ccc(C=O)c(OCOC)c1,98*,-1,nt,0,2,423,-1,100,
COCC#Cc1cnc2c(c1)C(=O)N([C@@H](C)CO)C[C@H](C)[C@H](CN(C)C(=O)c1ccc3c(c1)OCO3)O2,nt,nt,-5,nt,nt,nt,nt,nt,
COc1ccc(-c2sc3cc(OC)c(OC)cc3c2C#CC2(O)CCCCC2)cc1,83*,1,-6,0,0,320,-3,96,
CCOc1ccccc1N(C)C(=O)CCS(=O)(=O)c1ccc2c(c1)NC(=O)C(C)S2 (stereo not drawn),5,-5,-2,12,0,254,nt,nt,GRK2 CP2=-5;FAM quench SP=101
CN(Cc1ccccc1)CC(O)COc1ccc(CNCc2cccnc2)cc1 (stereo not drawn),0,-10,-10,0,0,119,nt,nt,
O=C(O)C[C@H]1c2cc(F)ccc2S(=O)(=O)N1C1CCCCC1,0,3,-5,4,0,708,nt,nt,
NS(=O)(=O)c1ccc(NC(=O)c2ccc(-c3ccccc3)cc2)cc1,nt,nt,9,nt,0,nt,nt,nt,
CCOc1cc(N2CCOCC2)c(OCC)cc1NC(=O)c1[nH]c(C)c(C(C)=O)c1C,3,-10,-6,-6,0,i,nt,nt,
O=C(COc1ccc(/C=N/NC(=O)c2ccncc2)cc1)Nc1ccccc1,95*,10,-7,4,0,814,-3,100,
Nc1[nH]c(C(=O)c2ccccc2)c(-c2ccccn2)c1C(=O)c1c[nH]c2ccc(F)cc12,nt,nt,-22,nt,nt,nt,nt,nt,
COc1cccc(C2NC(=S)N(Cc3ccccc3)C(C)=C2C(C)=O)c1 (stereo not drawn),nt,nt,-3,nt,nt,nt,nt,nt,
CC(CCc1ccccc1)NC(=O)CCC(=O)N1CCC(C(=O)O)CC1 (stereo not drawn),2,-12,-6,4,0,599,nt,nt,
COC(=O)NCc1ccc(S(=O)(=O)N2CCOCC2)cc1,72*,0,nt,2,0,463,2,95,
SMILES,GRK2 aptamer HTS,procasp7 counter,CaV13 FRET inh,proCasp3 act,aDG glyco act,T cell modulator,GRK2 CP1,FAM quench CP1,others
COC(=O)c1ccc(CSc2ccc3nnc(-c4ccc(F)cc4)n3n2)o1,0,-2,-5,-8,0,399,nt,nt,
COc1ccccc1N1CCN(/N=C/c2ccc(Cl)c([N+](=O)[O-])c2)CC1,100*,4,-16,0,0,171,1,98,
O=C(CSc1nnnn1-c1ccccc1)Nc1ccc(Cl)cn1,3,3,nt,1,0,380,nt,nt,
COc1ccccc1N1CCN(C(=O)c2cccc(S(=O)(=O)N3c4ccccc4CC3C)c2)CC1 (stereo not drawn),nt,nt,-1,nt,-1,nt,-4,96,
COc1ccc(C(=O)CC2(O)C(=O)N(CN3CCOCC3)c3ccc(Br)cc32)cc1 (stereo not drawn),nt,nt,-13,nt,nt,nt,nt,nt,
O=C(NCCCn1ccnc1)/C(=C\c1cccnc1)NC(=O)c1ccco1,0,6,3,6,0,210,nt,nt,
CC(C)(O)C1CC[C@@](C)([C@@H]2CC[C@]3(C)[C@H]2[C@H](O)CC2[C@@]4(C)CCC(O)C(C)(C)C4C(OC4OC(CO)C(O)C(O)C4O[C@@H]4OCC(O)C(O)C4O)C[C@]23C)O1 (stereo partly drawn),0,4,-6,-2,0,203,-2,100,
COc1ccccc1NC(=O)NC1(C(=O)N2CCCCCC2)CCCCC1,95*,5,-6,4,0,167,-3,95,
COCc1cc(N2CCN(C(=O)OC(C)(C)C)C[C@@H]2C)ccc1N1CCN(Cc2ccccc2)[C@@H](C)C1,nt,nt,-8,nt,nt,nt,nt,nt,
Cc1cc(/C=N/N2CCN(C)CC2)c(C)n1-c1ccccc1F,50*,-3,2,1,0,217,1,99,
Cc1nc(SCc2nc3cc(Cl)c(F)cc3[nH]2)c2oc3ccccc3c2n1,0,11,-10,5,1,327,nt,nt,
CCOc1ccccc1NC(=O)CNC(=O)CNC(=O)Cc1ccccc1,0,6,-7,2,0,194,nt,nt,
O=C1CCCC(O)=C1N=Nc1cccc(C(=O)O)c1,83*,-15,-6,3,0,246,4,98,
